The values below come from ChEMBL document CHEMBL5344453, “Selective Recognition of c-KIT 1 G-Quadruplex by Structural Tuning of Heteroaromatic Scaffolds and Side Chains” (ACS Med Chem Lett, 2024).

By Kd is commonly meant a measure of binding affinity in units of concentration. Broadly, the inhibition is the drop in the measured response relative to a control, in per cent. What is called ΔTm is the change in melting temperature against a reference sample. Broadly, the IC50 is the concentration that gives 50% inhibition.

Test [1] has as its target Quadruplex DNA. The test is described as follows: Binding affinity to G-quadruplex c-KIT1 5-FAM-GGGAGGGCGCTGGGAGGAGGG-TAMRA-3 (unknown origin) assessed as dissociation constant by fluorescence spectroscopy assay. In kind it is nucleic-acid assay.
Test [2] can be described thus: Reduction of c-KIT protein expression in human K562 cells at 6 uM measured after 24 hrs by Western blotting analysis relative to control. The test is classed as functional. Put shortly:
(§1)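 K562 cells were treated with ligand (3 and 6 μM or 5.5 and 11 μM). c-KIT protein was measured by Western blot with GAPDH as the housekeeping reference, relative to control.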

Test [3] relates to K562. Nature of the test: Attenuation of proto-oncogene expression in human c-KIT-positive K562 cells assessed as reduction in c-MYC oncogene expression at 3 uM measured after 24 hrs by qRT-PCR analysis relative to control. In kind it is functional. In a few lines:
(§2)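 K562 cells treated 24 h at two doses per ligand (3 and 6 μM, 5.5 and 11 μM; positive control 2 and 4 μM). c-KIT, c-MYC and BCL-2 mRNA measured by qRT-PCR and normalized to housekeeping gene 18s, relative to untreated control.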

For test [4], the system named is K562. Nature of the test: Attenuation of proto-oncogene expression in human c-KIT-positive K562 cells assessed as reduction in c-KIT oncogene expression at 3 uM measured after 24 hrs by qRT-PCR analysis relative to control. The test is classed as functional. Put shortly:
as §2
A general note: Real-time PCR tracks product formation cycle by cycle.

A short description of test [5]: Reduction of c-MYC oncogene expression in human K562 cells transfected with c-MYC plasmid construct assessed as reduction in luciferase expression at 3 uM measured after 36 hrs by luciferase reporter assay. The test is classed as functional. Put shortly:
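Promoter luciferase reporter: K562 cells transfected with a c-MYC promoter G4-containing luciferase-expressing plasmid, then ligand-treated at two doses each (3 and 6 μM, or 5.5 and 11 μM); read-out as relative luciferase expression, reported as percent reduction.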

A short description of test [6]: Reduction of c-KIT oncogene expression in human K562 cells transfected with c-KIT plasmid construct assessed as reduction in luciferase expression at 6 uM measured after 36 hrs by luciferase reporter assay. The test is classed as functional. In a few lines:
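K562 cells were transfected with luciferase plasmids carrying the c-KIT, c-MYC or BCL-2 promoter G4. They were then treated with ligand (3 and 6 μM or 5.5 and 11 μM), and relative luciferase expression was measured.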
In general terms: In a reporter assay the amount or activity of a reporter protein is the signal.

Test [7] relates to Quadruplex DNA. The test is described as follows: Stabilization of G-quadruplex c-MYC 5-FAM-TGGGGAGGGTGGGGAGGGTGGGGAAGG-TAMRA- 3 (unknown origin) assessed as change in melting temperature at 1 uM incubated for 1 hr in dark condition by FRET-based melting assay. The test is classed as nucleic-acid assay. In a few lines:
(§3)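 FRET melting of dual-fluorophore-tagged oligonucleotides (200 nM) in 60 mM potassium cacodylate buffer, pH 7.4, with ligand at 1 μM; ΔTm taken against the ligand-free oligonucleotide Tm as control.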

The test system of test [8] is K562. Nature of the test: Attenuation of proto-oncogene expression in human c-KIT-positive K562 cells assessed as reduction in BCL-2 oncogene expression at 3 uM measured after 24 hrs by qRT-PCR analysis relative to control. In kind it is functional. In a few lines: as §2
Test [9] concerns Quadruplex DNA. Nature of the test: Binding affinity to excessive G-quadruplex VEGF 5-FAM-CGGGGCGGGCCGGGGGCGGGGT-TAMRA-3 (unknown origin) assessed as fold increase in fluorescence intensity at 1 uM incubated for 1 hr in dark condition by fluorescence spectroscopy assay. In kind it is nucleic-acid assay. In a few lines: (§4)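 Fluorimetric titration in 100 mM Tris-KCl buffer, pH 7.4. Ligand fixed at 1.0 μM and titrated with increasing concentrations of each G-quadruplex until fluorescence saturation. The fold increase in ligand fluorescence intensity was read, and Kd was derived from the titration plot.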

Test [10] relates to Quadruplex DNA. The test is described as follows: Stabilization of G-quadruplex c-KIT2 5-FAM-GGGCGGGCGCGAGGGAGGGG-TAMRA-3 (unknown origin) assessed as change in melting temperature at 1 uM incubated for 1 hr in dark condition by FRET-based melting assay. In kind it is nucleic-acid assay. Put shortly:
as §3

The subject of test [11] is Quadruplex DNA. Nature of the test: Stabilization of G-quadruplex BCL2 5-FAM-AGGGGCGGGCGCGGGAGGAAGGGGGCGGGAGCGGGGCTG-TAMRA-3 (unknown origin) assessed as change in melting temperature at 1 uM incubated for 1 hr in dark condition by FRET-based melting assay. In kind it is nucleic-acid assay. In a few lines:
as §3

Test [12] relates to Quadruplex DNA. The test is described as follows: Binding affinity to G-quadruplex c-KIT1 5-FAM-GGGAGGGCGCTGGGAGGAGGG-TAMRA-3 (unknown origin) assessed as stability by CD spectra analysis. In kind it is nucleic-acid assay.
Test [13] concerns Quadruplex DNA. Nature of the test: Stabilization of G-quadruplex c-KIT1 5-FAM-GGGAGGGCGCTGGGAGGAGGG-TAMRA-3 (unknown origin) assessed as change in melting temperature at 7 uM incubated for 1 hr in dark condition by FRET-based melting assay. In kind it is nucleic-acid assay. In a few lines:
(§5)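 FRET melting of dual-fluorophore (FAM/TAMRA) tagged G-quadruplex (200 nM) in 60 mM potassium cacodylate, pH 7.4. The screen used 1 μM ligand; dose series used 1, 3, 5, 7 and 10 μM. ΔTm was taken against the Tm of the same oligonucleotide without ligand.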

The target in test [14] is Quadruplex DNA. The test is described as follows: Binding affinity to G-quadruplex c-KIT 2 5-FAM-GGGCGGGCGCGAGGGAGGGG-TAMRA-3 (unknown origin) assessed as dissociation constant by measuring thermogram by isothermal titration calorimetry (ITC) assay. In kind it is nucleic-acid assay. In a few lines:
(§6)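 ITC of ligand binding to folded G4 in 100 mM Tris-KCl buffer, pH 7.4. Kd and stoichiometry were obtained from the isothermal heat curve and binding isotherm.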
(Isothermal titration calorimetry measures the heat released or taken up as one component is titrated into another.)

Test [15] has as its system Quadruplex DNA. Nature of the test: Binding affinity to excessive G-quadruplex c-KIT1 5-FAM-GGGAGGGCGCTGGGAGGAGGG-TAMRA-3 (unknown origin) assessed as fold increase in fluorescence intensity at 1 uM incubated for 1 hr in dark condition by fluorescence spectroscopy assay. In kind it is nucleic-acid assay. Put shortly:
as §4

In test [16] the test system is Quadruplex DNA. Nature of the test: Stabilization of G-quadruplex c-KIT1 5-FAM-GGGAGGGCGCTGGGAGGAGGG-TAMRA-3 (unknown origin) assessed as change in melting temperature at 10 uM incubated for 1 hr in dark condition by FRET-based melting assay. In kind it is nucleic-acid assay. Put shortly:
as §5

For test [17], the system named is Quadruplex DNA. The test is described as follows: Binding affinity to G-quadruplex c-KIT1 5-FAM-GGGAGGGCGCTGGGAGGAGGG-TAMRA-3 (unknown origin) assessed as increase in melting temperature by CD spectra analysis. In kind it is nucleic-acid assay.
Test [18] deals with Quadruplex DNA. Nature of the test: Binding affinity to G-quadruplex h-TELO 5-FAM-TTGGGTTAGGGTTAGGGTTAGGGA-TAMRA-3 (unknown origin) assessed as dissociation constant by measuring thermogram by isothermal titration calorimetry (ITC) assay. The test is classed as nucleic-acid assay. In a few lines: as §6
The nature of test [19]: Reduction of c-KIT protein expression in human K562 cells at 3 uM measured after 24 hrs by Western blotting analysis relative to control. In kind it is functional. In a few lines: as §1
Test [20] concerns K562. Nature of the test: Induction of cell cycle arrest in human K562 cells assessed as accumulation at G0/G1 phase at 3 uM incubated for 24 hrs by propidium iodide based assay. The test is classed as functional. Put shortly: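 K562 cells were treated with ligand (3 and 6 μM or 5.5 and 11 μM) and stained with propidium iodide. The fraction of cells in each cell-cycle phase was determined by flow cytometry.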

The subject of test [21] is K562. The test is described as follows: Cytotoxicity against human c-KIT-positive K562 cells assessed as cell viability measured after 24 hrs by XTT formazan assay. The test is classed as functional, cell-based. Conditions: K562, 24 h.
In test [22] the test system is K562. Nature of the test: Induction of apoptosis in human K562 cells assessed as cell death at 6 uM incubated for 24 hrs by FITC-Annexin V and PI analysis relative to control. In kind it is functional. Put shortly:
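K562 cells after ligand treatment dual-stained with annexin V and propidium iodide. Apoptotic cell populations (early and late) scored by flow cytometry dot plot analysis.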

The source made the active and inactive calls. The rule behind the calls is not given here.

`CN(C)CCCNC(=O)c1ccc(-n2cc(-c3ccc4[nH]c5ccccc5c4c3)nn2)cc1`: the Kd in [1] is 1.4 µM; in test [14], 20.9 µM; in [18], 17.4 µM. Besides, the inhibition at 6 µM in test [2] came out at 65.5%; in test [6] it was 69%. Besides, the inhibition at 3 µM in [3] was determined as 15%; in [4], 28%; in [5] it was 6%; in test [8], 29%; in test [19], 23.3%. For the same molecule, the ΔTm came out at 3.2 °C in [7]; 9.9 °C in test [10]; 2.2 °C in [11]; 26.5 °C in test [13]; 26.5 °C in test [16]; 16 °C in test [17]. In addition, the fold change (FC) was 2.1 in test [9] and 5.2 in test [15]. Besides, in test [12], the result was Active. Besides, the results for the Activity in test [20] and in test [22] were 74.1% and 63%, respectively. Besides, in [21], the IC50 is 6.2 µM.
